Assay outcomes (PubChem)
RORa activator: activators of orphan receptor RORA, primary screen, cell-based, luminescence; Nuclear receptor ROR-alpha (Homo sapiens), P35398; CHO-K1 Gal4-RORA LBD luciferase reporter; percent increase over mock-subtracted basal signal; activation, % at 10 µM; 1.5% of 65,000 active;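 active = activation above the mean of all tested compounds plus 3 SD, cut at about 49% in these data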;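 note: 0% = DMSO-treated RORA cells and 100% = added signal equal to DMSO minus mock-transfected cells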
SF-1 act: activators of human SF-1, primary screen, cell-based, CHO-K1, Gal4-SF-1 LBD, luciferase luminescence. Steroidogenic factor 1 (Homo sapiens), Q13285. CHO-K1 Gal4-SF-1 LBD luciferase reporter; % increase over DMSO SF-1-specific signal. activation, % at 10 µM. 1.9% of 65,000 active;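 active = activation above the mean activation of all tested compounds plus 3 SD, cut at about 50% in these data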
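Test system: transient Gal4-SF-1 LBD reporter, CHO-K1; Amount: 4,000 CHO-K1 cells per well; Doses: 10 µM only; Timing: compound exposure 20 h at 37 °C; Signal: luciferase light emission; Read-out basis: percent activation relative to DMSO median and mock-transfected background; Control set: DMSO negative control and −SF1 background wells; Replicates: one test per compound.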
WNV protease inh: inhibitors of WNV NS2B-NS3 protease, primary screen, biochemical, fluorogenic substrate; Genome polyprotein (West Nile virus), P06935; fluorogenic substrate Ex360/Em465; hits give low values; z-score (no concentration beside the values); 0.18% of 65,000 active; in the data active = z-score below about -3
JNK3 inh: JNK3 kinase activity inhibitors, primary screen, biochemical, human, purified enzyme; Mitogen-activated protein kinase 10 (Homo sapiens), P53779; AID 746, 2007; HTS; inhibition, % at 8 µM; 0.61% of 60,000 active; in the data active = inhibition above about 17%;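 note: 0% = DMSO and 100% = reference inhibitor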
PKA kinase inh: inhibitors of human PKA kinase activity, primary screen, biochemical, ATP-depletion luminescence, Kemptide substrate. 0.1% of 65,000 active. PKA Kemptide phosphorylation, Kinase-Glo ATP luminescence. AID 524, 2006. inhibition, % at 6 µM. cAMP-dependent protein kinase catalytic subunit alpha (Homo sapiens), P17612;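 active = inhibition above the screen-wide mean inhibition plus 3 SD, cut at about 21% in these data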
ROCK2 inh: inhibitors of human ROCK2 kinase, primary screen, biochemical, high-throughput, luminescence | Rho-associated protein kinase 2 (Homo sapiens), O75116 | purified ROCK2, Kinase-Glo ATP depletion luminescence | inhibition, % at 6 µM | 0.35% of 60,000 active | AID 604, 2007;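 active = inhibition above the screen-wide mean inhibition plus 3 SD, cut at about 18% in these data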;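 note: plate controls were DMSO wells for no effect and Y-27632 control wells after no-enzyme background subtraction for full effect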
* = called active by the depositor. In the library only some 3.4% were active in any assay of this set; here they are far more common.

SMILES | RORa activator | SF-1 act | WNV protease inh | JNK3 inh | PKA kinase inh | ROCK2 inh
Cn1c(=O)n(CC(=O)N2CCC3(CC2)OCCO3)c(=O)c2ccccc21 | 11.2 | 3.7 | 0.82 | 2.5 | 1.9 | -0.1
COc1ccc(C2NCc3ccc4c(c3-n3cccc32)OCO4)cc1O (stereo unspecified) | 49.5* | 21.1 | -0.42 | 9.4 | 9.5 | 5.9
O=C(C1CC(c2ccc(Cl)c(Cl)c2)=NO1)N1CCC2(CC1)OCCO2 (stereo unspecified) | 73.2* | 29.7 | 0.42 | -9.2 | 2.8 | 0.9
Nc1ccccc1N=Cc1c(O)n(CCC2=CCCCC2)c(=O)[nH]c1=O | 43.8 | 78.5* | 0.52 | 0.3 | 6.5 | -12.5
COc1ccccc1OCCCn1cc(C(=O)c2ccco2)c2ccccc21 | 64.9* | 51.7* | -0.24 | -1.0 | 5.2 | -1.2
CCSP1(=S)N=C(N2CCOCC2)C(C#N)=C2CCCN21 (stereo unspecified) | -11.2 | -2.9 | 0.24 | 3.9 | 2.3 | 1.6
Cc1ccc(OCC(=O)NCCN2CCN(C(=O)COc3ccc(C)cc3)CC2)cc1 | -2.0 | -6.1 | 0.57 | 9.2 | -7.2 | 0.4
O=C(Cn1cc(C(=O)c2ccccc2)c2ccccc21)NCc1ccco1 | 22.1 | 23.8 | 0.52 | 1.1 | 8.7 | 7.6
CCCC(=O)OCC[N+](C)(C)C | -11.6 | -3.7 | 0.89 | 2.0 | -5.3 | -0.3
O=C(CCCCCn1c(=S)[nH]c2ccccc2c1=O)N1CCC2(CC1)OCCO2 | 1.5 | -9.9 | 1.55 | 28.1* | -1.8 | -12.1
CCOC(=O)C1SC2(C(F)F)CC1(O)c1c(c(OC)c3occc3c1OC)O2 (stereo unspecified) | -22.6 | -10.1 | -0.08 | -3.6 | 6.4 | 4.6
CCn1nc(-c2ccccc2)nc2c(=O)n(C)c(=O)nc1-2 | -93.1 | -95.4 | -0.24 | 55.3* | 3.7 | 71.8*
C=CCC1(CN2CCCCCC2=O)C(=O)NC(=O)NC1=O | -1.5 | 3.7 | -6.51* | 1.7 | 4.8 | 7.1
CN(C)CCN=Cc1c(O)n(CCC2=CCCCC2)c(=O)[nH]c1=O | -17.8 | -9.7 | -0.78 | -3.1 | 2.6 | 4.2
COc1cccc(C2=NOC(C(=O)N3CCC4(CC3)OCCO4)C2)c1 (stereo unspecified) | 25.5 | 56.5* | -0.46 | -2.2 | 2.5 | 0.3
O/N=C/c1c[nH]c2ccccc12 | -10.8 | -2.3 | -1.1 | 4.6 | 63.5* | 81.9*
O=S(=O)(c1ccc(Cl)cc1)N1CN2CCN(C2)C1 | -4.8 | -5.4 | -4.83* | 6.5 | 6.7 | 1.6
CC(C(=O)N1CCC2(CC1)OCCO2)C1Sc2ccccc2NC1=O (stereo unspecified) | -10.6 | 3.9 | 1.79 | -5.5 | -10.3 | -9.8
COc1ccc(-c2cc(C(F)(F)F)n3nc(C(=O)N4CCC5(CC4)OCCO5)cc3n2)cc1OC | -2.0 | 3.2 | -0.04 | -3.6 | -5.3 | -1.2
COc1cccc(-n2nc(C(=O)N3CCC4(CC3)OCCO4)c3ccccc3c2=O)c1 | -21.3 | 12.8 | 1.77 | 4.5 | 11.8 | 4.2
